ChEMBL document CHEMBL6109036, “Azo derivatives of monoterpenes as anti-Helicobacter pylori agents: from synthesis to structure-based target investigation” (RSC Med Chem, 2025)
≈ marks a conversion by molar mass, not a printed value.

Legend:
[1] = test system: Helicobacter pylori; test: Anti-bacterial activity against Helicobacter pylori Clinical isolate F1 measured after 72 hrs incubation by modified broth dilution method; assay type: functional
[2] = test system: Helicobacter pylori; test: Bactericidal activity against Helicobacter pylori Clinical isolate F1 measured after 72 hrs of incubation under microaerophilic conditions by modified broth dilution method; assay type: functional; conditions: read-out: MBC99.9
How it was run: (§1)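 H. pylori (NCTC 11637, F1, 23, F4). Wells with no visible growth in the MIC assay spotted (10 μL) onto Skirrow agar. Plates incubated 72 h at 37 °C, microaerophilic, 100% humidity. MBC = concentration killing 99.9% of the initial inoculum. Triplicate, on at least three different days.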

[3] = test system: Helicobacter pylori; test: Anti-bacterial activity against Helicobacter pylori Clinical isolate 23 measured after 72 hrs incubation by modified broth dilution method; assay type: functional
[4] = test system: Helicobacter pylori; test: Bactericidal activity against Helicobacter pylori Clinical isolate 23 measured after 72 hrs of incubation under microaerophilic conditions by modified broth dilution method; assay type: functional; conditions: read-out: MBC99.9; how it was run: as §1
[5] = test system: Helicobacter pylori; test: Anti-bacterial activity against Helicobacter pylori NCTC 11637 measured after 72 hrs incubation by modified broth dilution method; assay type: functional
[6] = test system: Helicobacter pylori; test: Bactericidal activity against Helicobacter pylori NCTC 11637 measured after 72 hrs of incubation under microaerophilic conditions by modified broth dilution method; assay type: functional; conditions: read-out: MBC99.9; how it was run: as §1
[7] = test system: Helicobacter pylori; test: Anti-bacterial activity against Helicobacter pylori Clinical isolate F4 measured after 72 hrs incubation by modified broth dilution method; assay type: functional
[8] = test system: Helicobacter pylori; test: Bactericidal against Helicobacter pylori Clinical isolate F4 measured after 72 hrs of incubation under microaerophilic conditions by modified broth dilution method; assay type: functional; conditions: read-out: MBC99.9; how it was run: as §1
[9] = test system: Helicobacter pylori; test: Anti-bacterial activity against Helicobacter pylori measured after 72 hrs incubation by modified broth dilution method; assay type: functional
[10] = test system: Helicobacter pylori; test: Bactericidal against Helicobacter pylori measured after 72 hrs of incubation under microaerophilic conditions by modified broth dilution method; assay type: functional; conditions: for MBC: Helicobacter pylori, read-out: MBC99.9
How it was run: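 Wells with no visible growth in the MIC assay spotted (10 μL) onto Skirrow agar. Plates incubated 72 h at 37 °C, microaerophilic, 100% humidity. Triplicate, on at least three different days.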

[11] = Cytotoxicity against SV40-immortalized non-tumorigenic human GES1 cells assessed as cell viability measured after 24 hrs by Alamar blue assay; assay type: toxicity, cell-based
How it was run: (§2)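 GES-1 cells grown in RPMI with 10% FCS, glutamine, pen/strep and 10 mM HEPES at 37 °C, 5% CO2. Exposed to increasing concentrations for 24, 48 or 72 h. Alamar blue then added for 4 h at 37 °C and read at 540 and 630 nm. Percent reduction relative to untreated cells (100%).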

[12] = Cytotoxicity against SV40-immortalized non-tumorigenic human GES1 cells assessed as cell viability measured after 48 hrs by Alamar blue assay; assay type: toxicity, cell-based; how it was run: as §2
[13] = Cytotoxicity against SV40-immortalized non-tumorigenic human GES1 cells assessed as cell viability measured after 72 hrs by Alamar blue assay; assay type: toxicity, cell-based; how it was run: as §2
[14] = Cytotoxicity against human HIEC-6 cells assessed as cell viability measured after 24 hrs by MTT assay
[15] = Cytotoxicity against human HIEC-6 cells assessed as cell viability measured after 48 hrs by MTT assay
[16] = Cytotoxicity against human HIEC-6 cells assessed as cell viability measured after 72 hrs by MTT assay
[17] = test system: Escherichia coli; test: Bactericidal against lactose fermenting Escherichia coli ATCC 25922 measured after 24 hrs of incubation by broth microdilution method; conditions: ATCC 25922, 24 h, read-out: MBC99.9
[18] = test system: Staphylococcus aureus; test: Bactericidal against Gram-positive Staphylococcus aureus ATCC 29213 measured after 24 hrs of incubation by broth microdilution method; conditions: ATCC 29213, 24 h, read-out: MBC99.9
[19] = test system: Pseudomonas aeruginosa; test: Bactericidal against non-lactose fermenting Pseudomonas aeruginosa ATCC 27853 measured after 24 hrs of incubation by broth microdilution method; conditions: ATCC 27853, 24 h, read-out: MBC99.9
[20] = test system: Escherichia coli; test: Anti-bacterial activity against lactose fermenting Escherichia coli ATCC 25922 measured after 24 hrs incubation by modified broth dilution method; conditions: ATCC 25922, 24 h
[21] = test system: Staphylococcus aureus; test: Anti-bacterial activity against Gram-positive Staphylococcus aureus ATCC 29213 measured after 24 hrs incubation by modified broth dilution method; conditions: ATCC 29213, 24 h
[22] = test system: Pseudomonas aeruginosa; test: Anti-bacterial activity against non-lactose fermenting Pseudomonas aeruginosa ATCC 27853 measured after 24 hrs incubation by modified broth dilution method; conditions: ATCC 27853, 24 h

SMILES | MIC [1] [µg/mL] | MBC [2] [µg/mL] | MIC [3] [µg/mL] | MBC [4] [µg/mL] | MIC [5] [µg/mL] | MBC [6] [µg/mL] | MIC [7] [µg/mL] | MBC [8] [µg/mL] | MIC50 [9] [µg/mL] | MIC90 [9] [µg/mL] | MBC90 [10] [µg/mL] | MBC [10] [µg/mL] | also measured
Cc1cc(OC(=S)N(C)C)c(C(C)C)cc1/N=N/c1ccc([N+](=O)[O-])cc1 | > 128 | > 128 | > 128 | > 128 | > 128 | > 128 | > 128 | > 128 | > 128 | > 128 | >128 | – | –
Cc1ccc(C(C)C)c(/N=N/c2ccc([N+](=O)[O-])cc2)c1O | 2 (≈ 6.68 µM) | 4 (≈ 13.4 µM) | 2 (≈ 6.68 µM) | 2 (≈ 6.68 µM) | 2 (≈ 6.68 µM) | 2 (≈ 6.68 µM) | 4 (≈ 13.4 µM) | 4 (≈ 13.4 µM) | 2 (≈ 6.68 µM) | 4 (≈ 13.4 µM) | 4 (≈ 13.4 µM) | – | IC50 at 24 h [11]: 15 µg/mL (≈ 50.1 µM); IC50 at 48 h [12]: 12.1 µg/mL (≈ 40.4 µM); IC50 at 72 h [13]: 12 µg/mL (≈ 40.2 µM); IC50 at 24 h [14]: 15.1 µg/mL (≈ 50.3 µM); IC50 at 48 h [15]: 13.4 µg/mL (≈ 44.7 µM); IC50 at 72 h [16]: 13.3 µg/mL (≈ 44.3 µM); MBC [17]: > 128 µg/mL; MBC [18]: 32 µg/mL (≈ 107 µM); MBC [19]: > 128 µg/mL; MIC [20]: > 128 µg/mL; MIC [21]: 2 µg/mL (≈ 6.68 µM); MIC [22]: > 128 µg/mL
Cc1cc(O)c(C(C)C)cc1/N=N/c1ccc([N+](=O)[O-])cc1 | 2 (≈ 6.68 µM) | 2 (≈ 6.68 µM) | 2 (≈ 6.68 µM) | 2 (≈ 6.68 µM) | 2 (≈ 6.68 µM) | 2 (≈ 6.68 µM) | 4 (≈ 13.4 µM) | 4 (≈ 13.4 µM) | 2 (≈ 6.68 µM) | 4 (≈ 13.4 µM) | 4 (≈ 13.4 µM) | – | IC50 at 24 h [11]: 12.1 µg/mL (≈ 40.4 µM); IC50 at 72 h [13]: 8.44 µg/mL (≈ 28.2 µM); IC50 at 24 h [14]: 13.6 µg/mL (≈ 45.4 µM); IC50 at 48 h [15]: 7.61 µg/mL (≈ 25.4 µM); IC50 at 72 h [16]: 7.61 µg/mL (≈ 25.4 µM); MBC [17]: > 128 µg/mL; MBC [18]: 32 µg/mL (≈ 107 µM); MBC [19]: > 128 µg/mL; MIC [20]: > 128 µg/mL; MIC [21]: 2 µg/mL (≈ 6.68 µM); MIC [22]: > 128 µg/mL
CC1(C)S[C@@H]2[C@H](NC(=O)[C@H](N)c3ccc(O)cc3)C(=O)N2[C@H]1C(=O)O [AMOXICILLIN] | 0.064 (≈ 0.175 µM) | 0.064 (≈ 0.175 µM) | 0.016 (≈ 0.0438 µM) | 0.016 (≈ 0.0438 µM) | 0.016 (≈ 0.0438 µM) | 0.016 (≈ 0.0438 µM) | 0.064 (≈ 0.175 µM) | 0.064 (≈ 0.175 µM) | 0.016 (≈ 0.0438 µM) | 0.064 (≈ 0.175 µM) | 0.064 (≈ 0.175 µM) | – | –
Cc1ccc(C(C)C)cc1O [CARVACROL] | 64 (≈ 426 µM) | 64 (≈ 426 µM) | 64 (≈ 426 µM) | 64 (≈ 426 µM) | 64 (≈ 426 µM) | 64 (≈ 426 µM) | 64 (≈ 426 µM) | 64 (≈ 426 µM) | 64 (≈ 426 µM) | 64 (≈ 426 µM) | – | 64 (≈ 426 µM) | –
C=CCc1ccc(O)c(OC)c1 [EUGENOL] | 64 (≈ 390 µM) | 128 (≈ 780 µM) | 64 (≈ 390 µM) | 64 (≈ 390 µM) | 32 (≈ 195 µM) | 64 (≈ 390 µM) | 64 (≈ 390 µM) | 64 (≈ 390 µM) | 64 (≈ 390 µM) | 64 (≈ 390 µM) | 64 (≈ 390 µM) | – | –
Cc1ncc([N+](=O)[O-])n1CCO [METRONIDAZOLE] | 2 (≈ 11.7 µM) | 2 (≈ 11.7 µM) | 1 (≈ 5.84 µM) | 1 (≈ 5.84 µM) | 256 (≈ 1500 µM) | 256 (≈ 1500 µM) | 32 (≈ 187 µM) | 32 (≈ 187 µM) | 2 (≈ 11.7 µM) | 256 (≈ 1500 µM) | 256 (≈ 1500 µM) | – | –
Cc1ccc(C(C)C)c(O)c1 [THYMOL] | 64 (≈ 426 µM) | 64 (≈ 426 µM) | 128 (≈ 852 µM) | 128 (≈ 852 µM) | 128 (≈ 852 µM) | 128 (≈ 852 µM) | 64 (≈ 426 µM) | 64 (≈ 426 µM) | 64 (≈ 426 µM) | 128 (≈ 852 µM) | – | 128 (≈ 852 µM) | –
COc1cc(C=O)ccc1O [VANILLIN] | > 128 | > 128 | > 128 | > 128 | > 128 | > 128 | 128 (≈ 841 µM) | 128 (≈ 841 µM) | > 128 | > 128 | – | > 128 | –
